Assay results as given in PubChem BioAssay.
Active and inactive are the calls of the source.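 Rule for the calls, unless noted: active = viability at or under a set limit in both replicates, limit being median viability minus 3 SD (cut at about 48% in these data, passing the limit was not always enough); inconclusive = at or under the limit in just one replicate; inactive = at or above the limit in both replicates.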

Columns and labels:
[1] = SK-BR-3 cell growth inhibitors, pilot screen, 24 h, human (AID 572;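 active = viability at or below 10% of carrier control in both of two separate runs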;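 note: compound exposure lasted between 18 and 24 h rather than exactly 24 h; 100% = carrier-treated control wells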); conditions: SK-BR-3 viability, CellTiter-Glo luminescence, at 10 µM, stronger effect = lower value
[2] = HUVEC growth inhibition – cell-based, human, primary screen (AID 575;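 active = viability at or below 30% in both replicate assays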;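 note: 100% = median of untreated cell wells with 0.1% DMSO on each plate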); conditions: HUVEC proliferation, CellTiter-Glo luminescence, 72 h; at 10 µM; stronger effect = lower value
Summary of the method: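 System – primary HUVEC, no more than 12 passages · Medium – Low-serum (2% FBS) EBM, supplemented · Times – 72 h exposure, 37 °C, 5% CO2, 30 min RT equilibration · Measured by – luminescent ATP assay · Read-out – % viability relative to median vehicle-well signal on each plate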

[3] = growth inhibitors of H69AR lung tumor, primary screen, human, duplicate replicates (AID 580); conditions: H69AR lung tumor cells viability, ATP luminescence, 72 h; at 10 µM; stronger effect = lower value;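 note: 100% = mean luminescence of untreated wells and 0% = no signal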
[4] = reversal of MRP1-mediated doxorubicin resistance, pilot screen, H69AR cells, doxorubicin co-treatment (AID 601;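 active = viability loss from added drug above about 55%, and viability with drug at most 40%, in both replicates, limit read from the data, passing the limit was not always enough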); conditions: CellTiter-Glo, 72 h, at 10 µM; for differential viability (reversal): stronger effect = higher value
[5] = 384-well plate pilot, post-Golgi transport modulator project, inhibition of yeast transport mutant growth (AID 636; in the data active = inhibition above about 31%); conditions: absorbance 615 nm, about 18 h, stronger effect = higher value
[6] = growth suppression of yeast trafficking mutant, preliminary HTS, modulators of trafficking downstream of Golgi apparatus project, 1536-format plate, OD 615 nm (AID 637; in the data active = inhibition above about 30%); conditions: yeast transport mutant growth, absorbance 615 nm, 18 h; stronger effect = higher value
[7] = H69AR cells + 2 uM doxorubicin, measured here: viability with 2 uM doxorubicin, stronger effect = lower value
[8] = H69AR cells, compound alone cytotoxicity

Row | Structure (SMILES) | viability [1] | viability [2] | viability [3] | differential viability (reversal) ([4]; H69AR cells + 2 uM doxorubicin) | viability [4, 7] [%] | viability [4, 8] [%] | inhibition [5] | inhibition [6]
1 | COc1cc2c(cc1OC)C(/C(C#N)=N\O)=NC(C)(C)C2 | 86% (inactive) | 107% (inactive) | 100% (inactive) | 8.75% (inactive) | 91.6 | 100 | -8.77% (inactive) | 2% (inactive)
2 | Cc1c(C(=O)N2CCN(c3ccccc3)CC2)sc2ncnc(N3CCN(c4ccccc4)CC3)c12 | 88% (inactive) | 82.5% (inactive) | 93% (inactive) | -4.17% (inactive) | 97.2 | 93 | 0.13% (inactive) | -4.59% (inactive)
3 | COC(=O)c1nnn(-c2ccccc2)c1N | 103% (inactive) | 100% (inactive) | 103% (inactive) | -1.73% (inactive) | 105 | 103 | -1.82% (inactive) | 3.61% (inactive)
4 | OC(CCCN1CCC(O)(c2ccc(Cl)cc2)CC1)c1ccc(F)cc1 (configuration not stated) | 89% (inactive) | 73.1% (inactive) | 66.1% (inactive) | -6.19% (inactive) | 72.3 | 66.1 | 2.47% (inactive) | 4.5% (inactive)
5 | O=C(NCc1cccs1)c1cc2c(s1)CS(=O)(=O)C2 | 116% (inactive) | 101% (inactive) | 98.1% (inactive) | 4.27% (inactive) | 93.8 | 98.1 | -4% (inactive) | -1.64% (inactive)
6 | Fc1cccc(Cl)c1Cn1nnc2c(NCc3ccccn3)ncnc21 | 76% (inactive) | 92.9% (inactive) | 105% (inactive) | 14.2% (inactive) | 91.1 | 105 | -4.66% (inactive) | -4.84% (inactive)
7 | O=C(COC(=O)c1cc(S(=O)(=O)N2CCOCC2)cs1)c1ccccc1 | 115% (inactive) | 93.3% (inactive) | 99.9% (inactive) | 16.3% (inactive) | 83.5 | 99.9 | -3.64% (inactive) | -1.97% (inactive)
8 | CCOc1ccc(-c2nc(N)ncc2-c2ccccc2)c(O)c1 | 136% (inactive) | 95.3% (inactive) | 65.3% (inactive) | -14.3% (inactive) | 79.6 | 65.3 | -5.95% (inactive) | -8.1% (inactive)
9 | CC(C)(Oc1ccc(CCNC(=O)c2ccc(Cl)cc2)cc1)C(=O)O | 95% (inactive) | 83.1% (inactive) | 105% (inactive) | 8.17% (inactive) | 96.8 | 105 | -4.29% (inactive) | -0.67% (inactive)
10 | CCc1nnc(NC(=O)CSc2nnc(-c3ccccc3OC)n2-c2ccccc2)s1 | 77% (inactive) | 108% (inactive) | 85.2% (inactive) | -1.85% (inactive) | 87 | 85.2 | -1.73% (inactive) | -1.45% (inactive)
11 | CC1CCN(CCCNC(=O)c2coc3nc4ccccc4nc23)CC1 | 148% (inactive) | 90.6% (inactive) | 92.9% (inactive) | -6.4% (inactive) | 99.3 | 92.9 | -2.73% (inactive) | -2.13% (inactive)
12 | CC1(C)C(c2cccs2)=[N+]([O-])C2(CCCCC/C2=N\O)N1O (configuration not stated) | 99% (inactive) | 101% (inactive) | 110% (inactive) | 18.4% (inactive) | 91.8 | 110 | -7.95% (inactive) | -1.27% (inactive)
13 | O=C1OC(c2ccc(O)cc2)(c2ccc(O)cc2)c2ccccc21 | 83% (inactive) | 48.8% (inactive) | 102% (inactive) | 4.57% (inactive) | 97.7 | 102 | -2.73% (inactive) | 8.67% (inactive)
14 | COCCCN(Cc1ccccn1)S(=O)(=O)Cc1ccccc1 | 130% (inactive) | 83.5% (inactive) | 105% (inactive) | 17.9% (inactive) | 86.7 | 105 | -4.11% (inactive) | -9.68% (inactive)
15 | CC(=O)c1ccccc1NS(=O)(=O)c1c(C)nn(-c2ccccc2)c1C | 99% (inactive) | 77.6% (inactive) | 88.3% (inactive) | -5% (inactive) | 93.3 | 88.3 | -3.11% (inactive) | -4.55% (inactive)
16 | O=C(Nc1nc(-c2cccs2)cs1)c1cccc(S(=O)(=O)N2CCCCC2)c1 | 194% (inactive) | 67.2% (inactive) | 66.8% (inactive) | -5.37% (inactive) | 72.2 | 66.8 | 3.9% (inactive) | 1.64% (inactive)
17 | C/C(Nc1cccc(F)c1)=C(/C#N)C(N)=O | 107% (inactive) | 122% (inactive) | 99.2% (inactive) | 5.34% (inactive) | 93.9 | 99.2 | -4.32% (inactive) | -5.64% (inactive)

Row | Structure (SMILES) | viability [1] | viability [2] | viability [3] | differential viability (reversal) ([4]; H69AR cells + 2 uM doxorubicin) | viability [4, 7] [%] | viability [4, 8] [%] | inhibition [5] | inhibition [6]
18 | COc1ccc(S(=O)(=O)NCCCN2CCOCC2)c2ccccc12 | 102% (inactive) | 101% (inactive) | 86.8% (inactive) | 5.68% (inactive) | 81.1 | 86.8 | -6.53% (inactive) | -0.18% (inactive)
19 | O=C(Cc1nc2ccccc2s1)c1ccc(O)cc1O | 100% (inactive) | 87.3% (inactive) | 90.8% (inactive) | 4.72% (inactive) | 86 | 90.8 | -4.53% (inactive) | -0.18% (inactive)
20 | COCCN(CCOC)C(=O)CCn1c(=O)oc2ccccc21 | 95% (inactive) | 105% (inactive) | 89% (inactive) | -7.45% (inactive) | 96.5 | 89 | -3.97% (inactive) | -0.18% (inactive)
21 | CC1CCCCC1NC(=O)COc1ccc(-n2cnnn2)cc1 (configuration not stated) | 100% (inactive) | 103% (inactive) | 101% (inactive) | -0.38% (inactive) | 101 | 101 | 0% (inactive) | 0.73% (inactive)
22 | CCCCNC(=O)NS(=O)(=O)c1ccc(C)cc1 | 97% (inactive) | 76.7% (inactive) | 95.3% (inactive) | -5.94% (inactive) | 101 | 95.3 | -1.04% (inactive) | -2.5% (inactive)
23 | COc1cccc(Nc2nnc(SCC(=O)N3CC(C)OC(C)C3)s2)c1 (configuration not stated) | 92% (inactive) | 75.3% (inactive) | 102% (inactive) | 2.69% (inactive) | 99.1 | 102 | -2.4% (inactive) | -0.36% (inactive)
24 | Cc1ccc(-n2c(C)cc3c2CCCC3=O)cc1 | 113% (inactive) | 112% (inactive) | 93.3% (inactive) | -0.79% (inactive) | 94.1 | 93.3 | -9.07% (inactive) | -3.09% (inactive)
25 | CCn1c(=O)c2cc(S(=O)(=O)NCc3ccccc3)ccc2n(CC)c1=O | 93% (inactive) | 62.8% (inactive) | 19.4% (active) | -77.1% (inactive) | 96.5 | 19.4 | -1.3% (inactive) | 18.7% (inactive)
26 | COc1ccc(-c2ccc(-c3nnn(CC(C)=O)n3)cc2)cc1 | 118% (inactive) | 105% (inactive) | 76.9% (inactive) | 3.31% (inactive) | 73.6 | 76.9 | -4.16% (inactive) | -9.02% (inactive)
27 | CSc1ncc(Cl)c(C(=O)Nc2ccc(S(=O)(=O)N3CCOCC3)cc2)n1 | 85% (inactive) | 97% (inactive) | 101% (inactive) | 9.55% (inactive) | 91.8 | 101 | -7.67% (inactive) | 0.36% (inactive)
28 | O=C(Nc1cccc(NC(=O)c2ccco2)c1)c1ccc2c(c1)OCO2 | 106% (inactive) | 61% (inactive) | 82.4% (inactive) | -4.39% (inactive) | 86.8 | 82.4 | -1.18% (inactive) | 21.2% (inactive)
29 | N#Cc1c(-c2ccc3c(c2)OCO3)csc1N | 96% (inactive) | 83.9% (inactive) | 95.2% (inactive) | 1.51% (inactive) | 93.7 | 95.2 | 3.29% (inactive) | 4.73% (inactive)
30 | Cc1cnc(C(=O)NCCc2ccc(S(=O)(=O)NC(=O)NC3CCCCC3)cc2)cn1 | 94% (inactive) | 94.9% (inactive) | 89.3% (inactive) | -16.6% (inactive) | 106 | 89.3 | 1.04% (inactive) | 2% (inactive)
31 | CC(CCc1ccccc1)NC(=O)C1CCN(S(=O)(=O)c2cnc[nH]2)CC1 (configuration not stated) | 110% (inactive) | 96.4% (inactive) | 91.3% (inactive) | 10.2% (inactive) | 81.1 | 91.3 | -9.73% (inactive) | -3.45% (inactive)
32 | Cc1cccc(CC(=O)Nc2c3c(nn2-c2cccc(Cl)c2)CS(=O)C3)c1 (configuration not stated) | 104% (inactive) | 88.9% (inactive) | 85.2% (inactive) | -10.9% (inactive) | 96.1 | 85.2 | 1.3% (inactive) | -6.72% (inactive)
33 | CC(C)NCC(O)COc1ccc(CCOCC2CC2)cc1 (configuration not stated) | 102% (inactive) | 83.3% (inactive) | 95.8% (inactive) | -14.9% (inactive) | 111 | 95.8 | -0.91% (inactive) | -5% (inactive)
34 | Cn1c(=O)cc(SCC(=O)NCc2cccnc2)c2ccccc21 | 92% (inactive) | 109% (inactive) | 92.7% (inactive) | 8.73% (inactive) | 83.9 | 92.7 | -6.8% (inactive) | -1.82% (inactive)
